Inconclusive results are not listed.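 How the source made its calls, unless noted: active means viability increase at or above a cutoff of the median across tested compounds plus 3 SD (cut at about 8.5% in these data, passing the limit was not always enough); inconclusive means some gains above the cutoff, reason not given; inactive means the rest.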
Experiments:
[1] = OD615 S. cerevisiae growth inhibition, permissive medium, pilot counter-assay, permissive growth control for S. cerevisiae lifespan shortening project (AID 705;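 active means growth inhibition above 25% in both replicates, a cutoff set 3 SD above the mean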); conditions: OD615, 24 h, at 10 µM, active compounds read high
How it was run: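 Timing: 24 h exposure, 30 °C / Material: Saccharomyces cerevisiae strain carrying genetically modified DeaD replicative-lifespan system / Signal: OD at 615 nm / Compound: 10 µM single dose, 0.25% DMSO / Medium: SC raffinose/galactose permissive medium / Evaluation: reduction in yeast growth (OD615)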

[2] = Restrictive medium S. cerevisiae growth inhibition, OD615, pilot screen of yeast lifespan reduction project, restrictive growth control (AID 706;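 active means growth inhibition above a set limit, 3 SD over mean compound inhibition, in both replicates, cut at about 43% in these data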;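 further: modified DeaD lifespan yeast strain shifted to restrictive glucose medium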); conditions: OD615, 48 h, at 10 µM, active compounds read high
How it was run: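 System: Engineered S. cerevisiae DeaD strain | Detection: OD615 | Buffer or medium: CSMM-D glucose medium | Doses: 10 µM compound, 0.25% DMSO | Timing: 4 h pre-growth plus 48 h compound exposure, 30 °C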

[3] = viability gain of MRP-1-high H69AR cells under doxorubicin, pilot screen, MRP-1 activator project, CellTiter-Glo, duplicate (AID 807); conditions: H69AR viability with doxorubicin, CellTiter-Glo luminescence; at 10 µM; active compounds read high;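 further: compound pretreatment 18-22 h then 72 h combined with doxorubicin; 0% = doxorubicin alone and 100% = vehicle without doxorubicin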
[4] = growth suppression of beta-catenin knockout HCT116, pilot screen, human colon tumor cells (AID 823;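 active means cell viability at or below a set limit in both duplicate runs, the limit being the all-compound median minus 4 SD, cut at about 23% in these data, passing the limit was not always enough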;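 further: 0% = wells killed by 20 µM Hyamine and 100% = untreated DMSO cell wells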); conditions: CellTiter-Glo, 60 h, at 10 µM, active compounds read low
[5] = growth suppression of PTEN-deleted HCT116, pilot screen, cell-based, HCT116 clonal line, CellTiter-Glo (AID 824;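 active means viability at or below 27.92% in each of two runs, the all-compound median minus 4 SD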;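 further: 0% = 20 µM Hyamine control and 100% = vehicle cell control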); conditions: 60 h, at 10 µM, active compounds read low
[6] = inhibitors of the yeast RAM network, pilot screen, dse1pr::URA3 reporter, 5-FOA selection (AID 869;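 active means inhibition over a set limit, the all-compound mean plus 3 SD, in both replicate runs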;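 further: 0% = DMSO wells with no growth and 100% = 10 µM 1-NA-PP1 with full growth; RAM network block rescues cells from 5-FOA so hits raise OD615 growth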); conditions: S. cerevisiae dse1pr::URA3 5-FOA growth, OD615, 2 d; at 10 µM; active compounds read high; strain carries analog-sensitive mutant Cbk1 kinase
[7] = RAM signaling pathway blockade in yeast – S. cerevisiae, Pdr1DBD-CYC8 efflux-inhibited sensitized strain, primary screen (AID 1298;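 active means RAM network inhibition above 8.4% in each of two replicates, 3 SD over the compound average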;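 further: 0% = DMSO untreated cells without growth and 100% = 10 µM 1-NA-PP1 full growth; higher means more yeast growth rescued from 5-FOA killing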); conditions: S. cerevisiae cbk1-as DSE1-URA3 strain, 5-FOA growth OD615, 2 d; at 50 µM; active compounds read high

CCCN(CC1CC1)S(=O)(=O)c1ccc(S(N)(=O)=O)cc1
inactive: growth inhibition [1] -8.54% | growth inhibition [2] 0.87% | viability increase [3] -1.41% | viability [4] 100% | viability [5] 90.3% | inhibition [6] 0.505% | RAM network inhibition [7] 1.48%

CCOc1cccc(NC(=O)c2ccc(S(=O)(=O)N(C)C)cc2)c1
inactive: growth inhibition [1] -7.19% | growth inhibition [2] -8.01% | viability increase [3] -2.48% | viability [4] 98.6% | viability [5] 92.4% | inhibition [6] 0.83% | RAM network inhibition [7] 6%

CN1CCN(CCCNC(=O)c2ccc(CS(=O)(=O)c3ccc(Br)cc3)o2)CC1
inactive: growth inhibition [1] -7.34% | growth inhibition [2] -12.5% | viability increase [3] -1.18% | viability [4] 95.3% | viability [5] 90.8% | inhibition [6] 1.38% | RAM network inhibition [7] -0.99%

COc1cccc(C2CC(c3cccc(Br)c3)n3nc(N)nc3N2)c1 (configuration not stated)
inactive: growth inhibition [1] 2.54% | growth inhibition [2] 4.69% | viability increase [3] -0.49% | viability [4] 96.7% | viability [5] 90.3% | inhibition [6] 0.475% | RAM network inhibition [7] 5.95%

NC(=O)c1ccc(N2CCCCC2)c(N2C(=O)C3C4C=CC(C4)C3C2=O)c1 (configuration not stated)
inactive: growth inhibition [1] 0.39% | growth inhibition [2] -4.49% | viability increase [3] -2.98% | viability [4] 101% | viability [5] 92.6% | inhibition [6] 0.92% | RAM network inhibition [7] 3.75%

CCOc1ccccc1Oc1c(C)oc2cc(OC(=O)N3CCOCC3)ccc2c1=O
inactive: growth inhibition [1] -12.9% | growth inhibition [2] -3.33% | viability increase [3] -0.28% | viability [4] 103% | viability [5] 103% | inhibition [6] 2.8% | RAM network inhibition [7] 4.64%

CCOc1ccc(N=C2NC(=O)C(CC(=O)O)S2)cc1 (configuration not stated)
inactive: growth inhibition [1] -5.86% | growth inhibition [2] 3% | viability increase [3] -0.06% | viability [4] 104% | viability [5] 101% | inhibition [6] 2.49% | RAM network inhibition [7] 2.45%

COc1cc(OC)c(Cl)cc1N
inactive: growth inhibition [1] -8.61% | growth inhibition [2] -16.7% | viability increase [3] -2.54% | viability [4] 98% | viability [5] 95.7% | inhibition [6] 1.47% | RAM network inhibition [7] 2.8%

CCC(C)NC(=O)C(NS(=O)(=O)c1ccc2c(c1)c(=O)n(C)c(=O)n2C)c1ccccc1 (configuration not stated)
inactive: growth inhibition [1] -5.69% | growth inhibition [2] -11.3% | viability increase [3] -1.17% | viability [4] 101% | viability [5] 96.6% | inhibition [6] 1.19% | RAM network inhibition [7] 4.7%

CCOc1ccc(N(CC(=O)Nc2ccccc2)S(C)(=O)=O)cc1
inactive: growth inhibition [1] 0.69% | growth inhibition [2] -1.96% | viability increase [3] -1.68% | viability [4] 102% | viability [5] 97.4% | inhibition [6] -0.325% | RAM network inhibition [7] 4.68%

O=C(CN1CCN(Cc2ccc(F)cc2)C1=O)NCc1cccs1
inactive: growth inhibition [1] -6.23% | growth inhibition [2] -1.7% | viability increase [3] 1.33% | viability [4] 99.5% | viability [5] 94.1% | inhibition [6] 0.97% | RAM network inhibition [7] 2.12%

CCOC(=O)Cc1nnc(NC(=O)C(CC)Sc2nc(C)cc(=O)[nH]2)s1 (configuration not stated)
inactive: growth inhibition [1] 6.95% | growth inhibition [2] 22.4% | viability increase [3] -0.54% | viability [4] 83.4% | viability [5] 96.7% | inhibition [6] 2.96% | RAM network inhibition [7] 2.97%

Cc1cc(C(=O)Nc2cccnc2)on1
inactive: growth inhibition [1] -5.72% | growth inhibition [2] -5.71% | viability increase [3] -1.86% | viability [4] 103% | viability [5] 93.4% | inhibition [6] 0.355% | RAM network inhibition [7] 2.08%

CC1CN(Cc2nc3c(c(=O)n(C)c(=O)n3C)n2Cc2cccc(Cl)c2)CC(C)O1 (configuration not stated)
inactive: growth inhibition [1] -4.24% | growth inhibition [2] -9% | viability increase [3] -2.03% | viability [4] 100% | viability [5] 90.8% | inhibition [6] 0.74% | RAM network inhibition [7] 2.81%

CCOC(=O)N1CCN(C(=O)C2CCCN(Cc3nc(-c4ccc(Cl)cc4)oc3C)C2)CC1 (configuration not stated)
inactive: growth inhibition [1] 2.57% | growth inhibition [2] -13.2% | viability increase [3] -4.13% | viability [4] 37.9% | viability [5] 46.5% | inhibition [6] 0.12% | RAM network inhibition [7] 3.55%

CCC(=O)N1c2ccccc2NC2=C(C(=O)CC(c3ccco3)C2)C1c1ccco1 (configuration not stated)
inactive: growth inhibition [1] -7.69% | growth inhibition [2] 7.1% | viability increase [3] -1.65% | viability [4] 92.4% | viability [5] 92.4% | inhibition [6] 0.915% | RAM network inhibition [7] -0.58%

— PubChem BioAssay
